Assay results taken from ChEMBL document CHEMBL1629563, “Pharmacokinetic and safety evaluation of BILR 355, a second-generation nonnucleoside reverse transcriptase inhibitor, in healthy volunteers” (Antimicrob Agents Chemother, 2008).

Assays:
[1] = Renal clearance in healthy human at 25 mg, po administered as single dose by high-pressure liquid chromatography-tandem mass spectrometry/mass spectrometry method; type: ADME, organism-based, Kidney; settings: in vivo, read-out: CL_renal (converted)
Homo sapiens [2] = test: Toxicity in healthy human assessed as occurrence of maculopapular rash at 5 mg, po administered as single dose relative to control; type: organism-based; settings: in vivo
[3] = Apparent volume of distribution in terminal phase in healthy human at 12.5 mg, po administered as single dose coadministered with 100 mg of ritonavir; type: ADME, organism-based; settings: in vivo, read-out: Vz/F
Outline: (§1)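 Healthy male volunteers, fasted overnight, got one oral dose of BILR 355 in PEG solution with 200 ml water. Ritonavir 100 mg was given 10 h before and again with the dose. Plasma was sampled (EDTA) from predose to 144 h and assayed by validated LC-MS/MS. Cmax and Vz/F came from noncompartmental analysis. Vss/F = CL/F·(MRTp.o. − 1/Ka), with Ka from compartmental modelling.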

Homo sapiens [4] = test: Toxicity in healthy human assessed as occurrence of maculopapular rash at 62.5 mg, po administered as single dose coadministered with 100 mg of ritonavir; type: organism-based; settings: in vivo
Homo sapiens [5] = test: Toxicity in healthy human assessed as occurrence of fatigue at 50 mg, po administered as single dose coadministered with 100 mg of ritonavir; type: organism-based; settings: in vivo
Homo sapiens [6] = test: Ratio of Cmax in human at 75 mg, po in presence of 100 mg of ritonavir to Cmax in human at 75 mg, po; type: ADME, organism-based; settings: in vivo
Homo sapiens [7] = test: Toxicity in healthy human assessed as occurrence of migraine at 5 mg, po administered as single dose relative to control; type: organism-based; settings: in vivo
Homo sapiens [8] = test: Toxicity in healthy human assessed as occurrence of palpitations at 25 mg, po administered as single dose relative to control; type: organism-based; settings: in vivo
[9] = Drug excretion in healthy human urine assessed as unchanged drug at 50 mg, po administered as single dose coadministered with 100 mg of ritonavir by high-pressure liquid chromatography-tandem mass spectrometry/mass spectrometry method; type: ADME, organism-based; settings: read-out: Drug uptake
Outline: (§2)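 Ritonavir 100 mg was given 10 h before and with one oral dose of BILR 355 in PEG solution. Urine was collected by weight as predose blank, then 0-6, 6-24 and 24-72 h, stored at −20°C and assayed by LC-MS/MS. fe = unchanged drug excreted (Ae) as a percentage of dose. Line 50: high-fat breakfast 30 min before dosing.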

[10] = Drug excretion in healthy human urine assessed as unchanged drug at 87.5 mg, po administered as single dose coadministered with 100 mg of ritonavir by high-pressure liquid chromatography-tandem mass spectrometry/mass spectrometry method; type: ADME, organism-based; settings: read-out: Drug uptake; outline: as §2
[11] = Drug excretion in healthy human urine assessed as unchanged drug at 25 mg, po administered as single dose by high-pressure liquid chromatography-tandem mass spectrometry/mass spectrometry method; type: ADME, organism-based; settings: read-out: Drug uptake
Outline: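 Urine was collected by weight after one oral dose of BILR 355 in PEG solution in fasted healthy males. Intervals were predose blank, 0-6, 6-24 and 24-72 h, with the bladder voided before each. Aliquots were stored at −20°C and assayed by LC-MS/MS. fe = amount of unchanged drug excreted (Ae) as a percentage of the administered dose.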

[12] = AUC (0 to infinity) in healthy human at 75 mg, po administered as single dose coadministered with 100 mg of ritonavir; type: ADME, organism-based; design: dose 75 mg, route oral, time infinity; settings: plasma
Outline: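 Healthy male volunteers, fasted. Ritonavir 100 mg given 10 h before and again together with single oral BILR 355 in PEG solution. EDTA plasma sampled predose to 144 h. LC-MS/MS assay after protein precipitation. Noncompartmental analysis, AUC by linear up/log down trapezoidal rule; Vss = CL/F·(MRTp.o. − 1/Ka).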

[13] = AUC (0 to last) in healthy human at 12.5 mg, po administered as single dose; type: ADME, organism-based; design: dose 12.5 mg, route oral, time 0 - last; settings: plasma
Outline: (§3)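 Healthy male volunteers, six active plus two placebo per dose group, single oral dose in PEG solution with 200 ml water after overnight fast; breakfast 60 to 90 min post-dose. EDTA plasma sampled predose to 144 h. Assayed by validated LC-MS/MS after protein precipitation. Noncompartmental analysis, AUC by linear up/log down trapezoidal rule; Vss = CL/F·(MRTp.o. − 1/Ka).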

Homo sapiens [14] = test: Toxicity in healthy human assessed as occurrence of frequent bowel movements at 12.5 mg, po administered as single dose relative to control; type: organism-based; settings: in vivo
[15] = Apparent volume of distribution at steady state in healthy human at 50 mg, po administered as single dose; type: ADME, organism-based; settings: in vivo, read-out: Vss/F
Outline: (§4)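 Single fasting oral dose of BILR 355 in PEG solution with 200 ml tap water, given to healthy males. Standard breakfast came 60-90 min after the dose. EDTA plasma was sampled predose to 144 h, stored below −18°C and assayed by LC-MS/MS after protein precipitation. Noncompartmental analysis gave Vz/F. Vss/F = CL/F·(MRTp.o. − 1/Ka), with Ka from compartmental modelling.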

[16] = Apparent oral clearance in healthy human at 25 mg, po administered as single dose; type: ADME, organism-based; settings: in vivo; outline: as §3
Homo sapiens [17] = test: Toxicity in healthy human assessed as occurrence of neurological eyelid disorder at 75 mg, po administered as single dose relative to control; type: organism-based; settings: in vivo
Homo sapiens [18] = test: Toxicity in healthy human assessed as occurrence of frequent bowel movements at 50 mg, po administered as single dose relative to control; type: organism-based; settings: in vivo
Homo sapiens [19] = test: Toxicity in healthy human assessed as occurrence of maculopapular rash at 100 mg, po administered as single dose relative to control; type: organism-based; settings: in vivo
[20] = Apparent oral clearance in healthy human at 5 mg, po administered as single dose; type: ADME, organism-based; settings: in vivo; outline: as §3
Homo sapiens [21] = test: Apparent oral clearance in healthy human at 75 mg, po administered as single dose; type: ADME, organism-based; settings: in vivo; outline: as §3
Homo sapiens [22] = test: Toxicity in healthy human assessed as occurrence of headache at 12.5 mg, po administered as single dose relative to control; type: organism-based; settings: in vivo
[23] = Renal clearance in healthy human at 37.5 mg, po administered as single dose coadministered with 100 mg of ritonavir by high-pressure liquid chromatography-tandem mass spectrometry/mass spectrometry method; type: ADME, organism-based, Kidney; settings: in vivo, read-out: CL_renal (converted)
[24] = Apparent volume of distribution at steady state in healthy human at 37.5 mg, po administered as single dose coadministered with 100 mg of ritonavir; type: ADME, organism-based; settings: in vivo, read-out: Vss/F; outline: as §1
Homo sapiens [25] = test: Toxicity in healthy human assessed as occurrence of palpitations at 100 mg, po administered as single dose relative to control; type: organism-based; settings: in vivo
[26] = Drug excretion in healthy human urine assessed as unchanged drug at 75 mg, po administered as single dose coadministered with 100 mg of ritonavir by high-pressure liquid chromatography-tandem mass spectrometry/mass spectrometry method; type: ADME, organism-based; settings: read-out: Drug uptake; outline: as §2
[27] = Half life in healthy human at 5 mg, po administered as single dose coadministered with 100 mg of ritonavir; type: ADME, organism-based; settings: in vivo
[28] = Apparent volume of distribution in terminal phase in healthy human at 25 mg, po administered as single dose; type: ADME, organism-based; settings: in vivo, read-out: Vz/F; outline: as §4
Homo sapiens [29] = test: Ratio of half life in human at 12.5 mg, po in presence of 100 mg of ritonavir to half life in human at 12.5 mg, po; type: ADME, organism-based; settings: in vivo
Homo sapiens [30] = test: Toxicity in high fat fed healthy human assessed as occurrence of maculopapular rash at 50 mg, po administered as single dose coadministered with 100 mg of ritonavir; type: organism-based; settings: in vivo

CCN1c2ncc(CCOc3cc[n+]([O-])c4ccccc34)cc2C(=O)N(C)c2cccnc21 [BILR 355]
CL renal [1]: 11.5 mL/min | Activity (Homo sapiens [2]): 0% | Vd/F [3]: 149 L | Activity (Homo sapiens [4]): 0% | Activity (Homo sapiens [5]): 0% | Ratio (Homo sapiens [6]): 2.3 | Activity (Homo sapiens [7]): 0% | Activity (Homo sapiens [8]): 0% | dose excreted [9]: 3.58% | dose excreted [10]: 5.96% | dose excreted [11]: 0.405% | AUC(0-inf) [12]: 12300 ng·h/mL | AUC(0-t) [13]: 56.2 ng·h/mL | Activity (Homo sapiens [14]): 0% | Vd/F [15]: 390 L | CL/F [16]: 3400 mL/min | Activity (Homo sapiens [17]): 16.7% | Activity (Homo sapiens [18]): 0% | Activity (Homo sapiens [19]): 0% | CL/F [20]: 2480 mL/min | CL/F (Homo sapiens [21]): 272 L/h | Activity (Homo sapiens [22]): 0% | CL renal [23]: 4.92 mL/min | Vd/F [24]: 105 L | Activity (Homo sapiens [25]): 0% | dose excreted [26]: 5.44% | half-life [27]: 14.7 h | Vd/F [28]: 1040 L | Ratio (Homo sapiens [29]): 3.9 | Activity (Homo sapiens [30]): 0%
